Source: PubChem BioAssay (several laboratories)
A selection: hits, their analogues and other compounds. The true share with any hit is near 4.1%.
APP 5'UTR act: activates APP 5'UTR luciferase reporter | AID 1276 | activation, % at 2 µM | hit rate 1% among 190,000 | SH-SY5Y APP 5'UTR luciferase reporter, luminescence; zero percent = DMSO vehicle wells;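 active = activation above a set limit, based on mean plus 3 SD of controls, cut at about 140% in these data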
FLuc inhib CS: inhibits firefly luciferase, flagging false hits in luciferase inhibition screens | P08659 | ATPLite firefly luciferase biochemical luminescence, 10 min | inhibition, % at 10 µM | hit rate 1.5% among 200,000 | AID 1006;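 active = inhibition above about 50% when tested at 10 µM, limit read from the data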
Target sequence (P08659 whole entry, looked up): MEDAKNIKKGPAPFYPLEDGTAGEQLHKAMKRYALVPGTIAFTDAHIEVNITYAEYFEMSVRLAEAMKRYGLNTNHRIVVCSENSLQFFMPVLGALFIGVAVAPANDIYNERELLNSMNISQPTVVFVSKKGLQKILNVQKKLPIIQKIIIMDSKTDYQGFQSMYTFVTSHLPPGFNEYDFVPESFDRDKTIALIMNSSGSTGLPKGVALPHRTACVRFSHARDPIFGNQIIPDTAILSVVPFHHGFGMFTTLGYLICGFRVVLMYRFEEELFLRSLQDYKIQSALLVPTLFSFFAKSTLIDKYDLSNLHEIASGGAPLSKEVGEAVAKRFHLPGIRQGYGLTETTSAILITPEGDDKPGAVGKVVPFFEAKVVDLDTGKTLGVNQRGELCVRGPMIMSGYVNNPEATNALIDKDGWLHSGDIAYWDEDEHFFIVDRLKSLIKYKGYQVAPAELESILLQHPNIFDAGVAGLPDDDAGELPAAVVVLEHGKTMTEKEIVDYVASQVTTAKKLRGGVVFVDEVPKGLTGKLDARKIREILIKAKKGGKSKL
STAT1 activator: increases IFN-gamma driven STAT1 reporter signal; NIH 3T3 STAT1-luciferase reporter, luminescence; 100% = IFN-gamma alone, no compound; activation (% of control), % at 5.5 µM; hit rate 2.6% among 200,000; AID 932;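 active = activation above the screen-wide mean activation plus 3 SD, cut at about 130% in these data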;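 note: raw ratio to IFN-gamma control signal so 100% means no change and 0% no light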
NF-kB expr up: NF-kB expression increase, human neuronal cells | NF-kB reporter expression; stronger effect = higher value | fold change at 12.5 µM | hit rate 1.6% among 190,000; in the data active = fold change above about 3.3
FLuc act counter: affects firefly luciferase, flagging false hits in luciferase stimulation screens. activation factor at 10 µM. ATPlite luciferase biochemical, luminescence, 10 min; 0 = ATP-free wells, 1 = DMSO control. P08659. 200,000 tested, under 10 active;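 active = luciferase activation factor, scaled between plate controls, of at least 2 with compound at 10 µM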
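test system = cell-free luciferase reagent | medium = PBS as buffer for the ATP substrate | dosing = test compounds dosed from 2 mM stocks in 100% DMSO | incubation = 10 min at ambient temperature | detection = luminescence measurement of luciferase light output | benchmarks = low control with PBS replacing ATP, high control enzyme plus ATP without compound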
* hit, by the source's call.

Screening O=C(O)Cn1cc(/C=C2\SC(=O)N(c3ccccc3)C2=O)c2ccccc21 returned APP 5'UTR act 27.1, FLuc inhib CS 15.4, STAT1 activator 108.1, NF-kB expr up 1.42 and FLuc act counter 0.8.
Screening CCCn1nnc(NC(=O)c2ccc(OC)cc2)n1 returned APP 5'UTR act -1.1, FLuc inhib CS 13.1, STAT1 activator 125.6, NF-kB expr up 1.7 and FLuc act counter 0.9.
`CCn1c(/N=C/c2c[nH]c3ccccc23)nc2ccccc21` gave APP 5'UTR act -12.8, FLuc inhib CS 57.2*, STAT1 activator 108.2, NF-kB expr up 1.15 and FLuc act counter 0.4.
For CC(NCC(O)COCCC12CC3CC(CC(C3)C1)C2)c1ccccc1 (stereo not drawn) the results were APP 5'UTR act 0.6, FLuc inhib CS -6.4, STAT1 activator 107.7, NF-kB expr up 0.84 and FLuc act counter 1.1.
For Cc1cc(C)n(CCN(C)C(=O)CCc2nnc(CCC3CCCCC3)o2)n1 the results were APP 5'UTR act 70.3, FLuc inhib CS -8.1, STAT1 activator 140.0*, NF-kB expr up 3.1 and FLuc act counter 1.1.
O=C(CCc1nc(-c2ccccc2F)no1)NCCc1ccccc1Cl was read as APP 5'UTR act 8.7, FLuc inhib CS -1.7, STAT1 activator 104.7, NF-kB expr up 1.22 and FLuc act counter 1.
For Cn1c(=O)c2c(SCC(=O)N3CCN(c4ccccc4)CC3)nc(C3CC3)nc2n(C)c1=O the results were APP 5'UTR act -2.7, FLuc inhib CS -3.4, STAT1 activator 91.9, NF-kB expr up 1.06 and FLuc act counter 1.
For Cc1ccc2nc(-c3ccccc3)cn2c1 the results were APP 5'UTR act 2.7, FLuc inhib CS 95.7*, STAT1 activator 23.2, NF-kB expr up 0.96 and FLuc act counter 0.
Screening CC(=O)c1ccc(Nc2ccc(-c3ccccc3C)nn2)cc1 returned APP 5'UTR act 57.8, FLuc inhib CS 28.2, STAT1 activator 144.5*, NF-kB expr up 2.97 and FLuc act counter 0.7.
`CCC1CCCCN1C(=O)c1cc(-c2ccc(Cl)c(Cl)c2)on1` (stereo not drawn) gave APP 5'UTR act 39.7, FLuc inhib CS 1.0, STAT1 activator 122.1, NF-kB expr up 1.12 and FLuc act counter 1.
Screening CC(C)(C)NC(=O)NC(=O)COc1ccccc1C#N returned APP 5'UTR act 186.6*, FLuc inhib CS 37.4, STAT1 activator 140.3*, NF-kB expr up 2.13 and FLuc act counter 0.6.
COc1ccc(C(=O)Nc2cc(Cl)ccc2OC(=O)c2ccc(OC)cc2)cc1 was read as APP 5'UTR act 59.6, FLuc inhib CS -0.8, STAT1 activator 96.4, NF-kB expr up 2.5 and FLuc act counter 1.
`C=CCN=C(NC#N)SCCc1ccccc1` gave APP 5'UTR act 3.7, FLuc inhib CS -2.7, STAT1 activator 98.0, NF-kB expr up 1.29 and FLuc act counter 1.
`CCN(CC)C(=S)SCC(=O)c1ccccc1` gave APP 5'UTR act 50.7, FLuc inhib CS 6.3, STAT1 activator 130.1*, NF-kB expr up 1.16 and FLuc act counter 0.9.
For Cc1ccccc1CSc1nnc(NC(=O)Cc2cccs2)s1 the results were APP 5'UTR act -4.9, FLuc inhib CS -2.9, STAT1 activator 122.8, NF-kB expr up 0.99 and FLuc act counter 1.
`COc1cc(/C=N/NC(N)=S)cc(Br)c1OCc1ccccc1F` gave APP 5'UTR act 19.6, FLuc inhib CS -0.6, STAT1 activator 128.6*, NF-kB expr up 1.65 and FLuc act counter 1.
`CC1CCCC/C1=N\NC(=S)Nc1ccccc1` (stereo not drawn) gave APP 5'UTR act 174.9*, FLuc inhib CS -3.9, STAT1 activator 104.7, NF-kB expr up 1.42 and FLuc act counter 1.
Screening Nc1ccc2c(c1)C/C(=C/c1ccco1)C2=O returned APP 5'UTR act 188.6*, FLuc inhib CS 87.4*, STAT1 activator 210.2*, NF-kB expr up 1.02 and FLuc act counter 0.1.
`O=C1/C(=C/c2ccco2)CCc2ccccc21` gave APP 5'UTR act 164.5*, FLuc inhib CS 60.6*, STAT1 activator 105.2, NF-kB expr up 2.89 and FLuc act counter 0.4.
Screening CC(=O)Nc1nc2ccc(NC(=O)c3ccco3)cc2s1 returned APP 5'UTR act -3.5, FLuc inhib CS 9.5, STAT1 activator 125.8, NF-kB expr up 1.96 and FLuc act counter 0.9.
Screening Cc1cc(C)c(NC(=O)CN2C(=O)NC(CCc3ccccc3)C2=O)c(C)c1 (stereo not drawn) returned APP 5'UTR act 22.1, FLuc inhib CS -5.9, STAT1 activator 109.1, NF-kB expr up 0.78 and FLuc act counter 1.1.
Screening C=CCN=C1NN=C(c2cc(C)n(CCOC)c2C)CS1 returned APP 5'UTR act 1.9, FLuc inhib CS 89.0*, STAT1 activator 77.7, NF-kB expr up 0.2 and FLuc act counter 0.1.
For NC(=O)C(CCC(=O)c1ccc(Br)cc1)S(=O)(=O)c1ccccc1 (stereo not drawn) the results were APP 5'UTR act -18.1, FLuc inhib CS -1.0, STAT1 activator 98.4, NF-kB expr up 1.25 and FLuc act counter 1.
Screening CCCCn1c(N)c(-c2nc3ccccc3o2)c2c([N+](=O)[O-])nn(CC)c(=O)c21 returned APP 5'UTR act 7.1, FLuc inhib CS -5.4, STAT1 activator 99.8, NF-kB expr up 1.19 and FLuc act counter 1.1.
Screening C(=N\Nc1nc2ccccc2s1)/c1ccco1 returned APP 5'UTR act 202.6*, FLuc inhib CS 61.9*, STAT1 activator 143.5*, NF-kB expr up 5.51* and FLuc act counter 0.4.
Screening COc1cc(O)c2c(=O)cc(-c3ccccc3)oc2c1 returned APP 5'UTR act 43.5, FLuc inhib CS 2.2, STAT1 activator 126.5, NF-kB expr up 2.08 and FLuc act counter 1.
COC(=O)c1c(NC(C)=O)sc(C(=O)Nc2ccccc2F)c1C was read as APP 5'UTR act 2.5, FLuc inhib CS -3.3, STAT1 activator 116.8, NF-kB expr up 1.18 and FLuc act counter 1.
For CCOc1ccc(C(=O)Nc2ccc(NC(=S)NC(=O)CC)cc2)cc1Cl the results were APP 5'UTR act 6.3, FLuc inhib CS -4.3, STAT1 activator 96.0, NF-kB expr up 1.34 and FLuc act counter 1.
Screening COC(=O)c1ccc(NN=Nc2ccc(C)cc2)cc1 returned APP 5'UTR act 72.0, FLuc inhib CS 2.7, STAT1 activator 137.0*, NF-kB expr up 1.74 and FLuc act counter 1.
O=C(c1ccccc1)n1c(=S)nc2ccccn21 was read as FLuc inhib CS 94.0* and FLuc act counter 0.1.
For Cc1nc2ccccc2nc1N1CCC(C)CC1 the results were APP 5'UTR act -3.7, FLuc inhib CS 0.2, STAT1 activator 107.1, NF-kB expr up 1.22 and FLuc act counter 1.
`CCCCCN1C=CC(=C2C(=O)c3ccccc3C2=O)C=C1` gave APP 5'UTR act -54.3, FLuc inhib CS 97.2*, STAT1 activator 12.3 and FLuc act counter 0.
